In one assay the test system is MOR. The assay is described as follows: Ca2+ mobilization. It counts as cell-based. The note with it: agonist; HEK-293 with chimeric G-protein delta6-Gqi4-myr. An outline of the steps: (§1)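 HEK-293 cells stably expressing the receptor, grown in DMEM with 10% FCS at 37 °C in 7% CO2, were transiently transfected with Δ6-Gqi4-myr (100 ng per 60,000 cells). After one day, cells were loaded with Ca2+ dye for 60 min and stimulated with increasing ligand concentrations to give dose–response curves and EC50. Each experiment was run at least three times in triplicate; values are means ± SEM.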

A further assay relates to KOR. The assay is described as follows: Ca2+ mobilization. It is filed as cell-based. The note with it: agonist; HEK-293 with chimeric G-protein delta6-Gqi4-myr. In short, it runs like this: as §1

Counter-ions that a name gives are not always drawn.

For `COC(=O)N1CCN(C(=O)Cc2ccc(Cl)c(Cl)c2)C(CN2CCCC2)C1` (centres unmarked) [GR89, 696, 4-[(3,4-Dichlorophenyl)acetyl]-3-(1-pyrrolidinylmethyl)-1-piperazine-carboxylic acid methyl ester fumarate], the “pEC50 (M) / MOR” value in the assay with MOR is 7.2 ± 0.2 pEC50 (M). The “pEC50 (M) / KOR” value in the assay on KOR is 10.1 ± 0.2 pEC50 (M).
